Activity calls are given as the source filed them. The calls are words filed in the database; no cut-off is given here.
Key:
Glucagon receptor [1] = biological target: T1, Glucagon receptor (Homo sapiens, UniProt P47871); assay: Induction of GCGR desensitization expressed in HEK293 cells assessed as reduction in glucagon-induced calcium influx at 1 uM incubated for 30 mins prior to glucagon-induction by Fluo-4-AM based fluorimetry; type: functional, cell-based
Summary of the method: (§1)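 HEK293 cells stably co-expressing GCGR and Gα16, selected with G418/blasticidin, seeded 3 × 10^4/well overnight. Loaded with 2 μM Fluo-4 AM in HBSS with sulfinpyrazone, pH 7.4, 45 min at 37 °C. First stimulation with compound, 100 nM glucagon or 1% DMSO. After 30 min cells washed and restimulated with 100 nM glucagon. Calcium read at ex 485/em 525 nm. Three independent experiments, each in triplicate.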

[2] = biological target: Protein kinase C alpha type (Homo sapiens) (UniProt P17252); assay: Activation of human GFP-tagged PKCalpha expressed in HEK293 cells assessed as translocation from cytoplasm to membrane at 1 uM after 30 mins by Hoechst staining-based fluorescence microscopy in presence of GF109203X; type: cell-based
Summary of the method: (§2)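 HEK293 cells transfected with pCR259hPKCα-GFP, grown overnight on coverslips. Pretreated 15 min at 37 °C with GF109203 X or vehicle, then stimulated 30 min. Fixed in 4% formaldehyde/PBS, nuclei stained with Hoechst 33342 10 min at room temperature. GFP-PKCα membrane translocation imaged by inverted fluorescence microscopy.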

[3] = biological target: T2, C-C chemokine receptor type 6 (Homo sapiens, UniProt P51684); assay: Inhibition of CCR6 expressed in HEK293 cells assessed as inhibition of calcium influx after 10 mins by Fluo-4-AM based fluorimetry; type: functional, cell-based
T2 sequence (P51684 whole entry): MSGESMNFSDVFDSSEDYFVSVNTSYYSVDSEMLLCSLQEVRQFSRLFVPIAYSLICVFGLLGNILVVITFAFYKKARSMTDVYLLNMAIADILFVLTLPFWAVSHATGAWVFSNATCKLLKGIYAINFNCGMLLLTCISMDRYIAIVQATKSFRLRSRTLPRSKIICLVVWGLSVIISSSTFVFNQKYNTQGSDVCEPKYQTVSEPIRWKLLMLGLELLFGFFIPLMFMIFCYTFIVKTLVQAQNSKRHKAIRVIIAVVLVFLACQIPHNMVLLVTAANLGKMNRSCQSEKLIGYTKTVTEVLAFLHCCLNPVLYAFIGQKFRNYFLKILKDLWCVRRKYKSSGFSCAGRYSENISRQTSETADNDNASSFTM
Summary of the method: (§3)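 HEK293 cells stably co-expressing the receptor and Gα16, seeded 3 × 10^4/well overnight. Loaded with 2 μM Fluo-4 AM in HBSS (pH 7.4, 250 μM sulfinpyrazone) 45 min at 37 °C, then pretreated with compound. Receptor-specific agonist added (SunA1-30 for Mth-B). Calcium recorded at ex 485/em 525 nm. IC50 from nonlinear regression; mean ± SEM, n = 3.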

Glucagon receptor [4] = biological target: T1, Glucagon receptor; assay: Induction of GCGR desensitization expressed in HEK293 cells assessed as reduction in glucagon-induced calcium influx at 1 uM incubated for 30 mins prior to glucagon-induction by Fluo-4-AM based fluorimetry in presence of GF109203X; type: functional, cell-based
Summary of the method: (§4)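 Setup as for the GCGR calcium assay (stable GCGR/Gα16 HEK293, 2 μM Fluo-4 AM, HBSS pH 7.4). Cells preincubated 15 min with 10 μM GF109203X. Then first stimulation with compound, 100 nM glucagon or 1% DMSO. After 30 min cells washed, restimulated with 100 nM glucagon, calcium read at ex 485/em 525 nm. Three independent experiments in triplicate.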

Glucagon receptor [5] = biological target: T1, Glucagon receptor; assay: Agonist activity at GCGR expressed in HEK293 cells assessed as calcium influx at 1 uM by Fluor-4-AM based fluorimetry in presence of GF109203X; type: functional, cell-based; summary of the method: as §4
[6] = biological target: Protein kinase C alpha type (Homo sapiens) (UniProt P17252); assay: Activation of human GFP-tagged PKCalpha expressed in HEK293 cells assessed as translocation from cytoplasm to membrane at 1 uM after 30 mins by Hoechst staining-based fluorescence microscopy; type: cell-based; summary of the method: as §2
[7] = biological target: T3, Alpha-1B adrenergic receptor (Homo sapiens, UniProt P35368); assay: Inhibition of adrenergic receptor 1b receptor expressed in HEK293 cells assessed as inhibition of calcium influx after 10 mins by Fluo-4-AM based fluorimetry; type: functional, cell-based; summary of the method: as §3
T3 sequence (P35368 whole entry): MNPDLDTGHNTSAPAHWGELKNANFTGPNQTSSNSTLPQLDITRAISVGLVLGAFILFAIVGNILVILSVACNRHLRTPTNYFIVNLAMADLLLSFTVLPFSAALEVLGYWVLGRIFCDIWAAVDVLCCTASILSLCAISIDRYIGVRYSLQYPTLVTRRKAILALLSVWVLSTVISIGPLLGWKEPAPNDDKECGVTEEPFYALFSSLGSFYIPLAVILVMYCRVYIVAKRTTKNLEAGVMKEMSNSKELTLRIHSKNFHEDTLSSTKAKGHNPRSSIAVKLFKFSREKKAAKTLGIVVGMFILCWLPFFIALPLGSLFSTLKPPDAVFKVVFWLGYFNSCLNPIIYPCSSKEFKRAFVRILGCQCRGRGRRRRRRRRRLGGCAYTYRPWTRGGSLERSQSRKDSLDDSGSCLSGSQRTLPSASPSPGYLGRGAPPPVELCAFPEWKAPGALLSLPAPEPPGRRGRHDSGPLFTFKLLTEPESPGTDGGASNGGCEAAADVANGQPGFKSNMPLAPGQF

Glucagon receptor [8] = biological target: T1, Glucagon receptor; assay: Activation of pDsRed-tagged GCGR expressed in HEK293 cells assessed as receptor internalization at 1 uM incubated after 30 mins by Hoechst staining-based fluorescence microscopy; type: cell-based
Summary of the method: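 HEK293 cells transfected with pDsRed-GCGR, grown overnight on coverslips. Stimulated 30 min at 37 °C, with 1% DMSO as negative control. Fixed in 4% formaldehyde/PBS, nuclei stained with Hoechst 33342. Surface versus internalized receptor scored by fluorescence microscopy.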

HEK293 = assay: (§5) Inhibition of Drosophila MthB expressed in HEK293 cells assessed as inhibition of SunA1-30-induced calcium influx incubated for 10 mins prior to SunA1-30 addition by Fluo-4-AM based fluorimetry; type: cell-based; summary of the method: as §3
[9] = as §5; type: cell-based; summary of the method: as §3
[10] = biological target: T4, Protein kinase C (PKC) (Homo sapiens) (UniProt O94806+P41743+P17252+P05129+Q05655+P05771+Q05513+Q02156+P24723+Q15139+Q04759); assay: Induction of PKC phosphorylation in HEK293 cells at 1 uM by Western blot analysis in presence of GF109203 X; type: cell-based
Summary of the method: (§6)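 Serum-starved (4 h) HEK293 cells. Phospho-PKC induced by compound (1 μM) or TPA (100 nM), each in the presence of GF109203 X (1 μM) or rottlerin (10 μM). Read by Western blot with phospho-PKC antibody, normalized to GAPDH. Mean ± SEM, n = 3; two-tailed t test.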

Glucagon receptor [11] = biological target: T1, Glucagon receptor; assay: Agonist activity at GCGR expressed in HEK293 cells assessed as calcium influx at 1 uM by Fluor-4-AM based fluorimetry; type: functional, cell-based; summary of the method: as §1
Glucagon receptor [12] = biological target: T1, Glucagon receptor; assay: Induction of GCGR desensitization expressed in HEK293 cells assessed as reduction in glucagon-induced calcium influx at 1 uM incubated for 30 mins prior to glucagon-induction by Fluo-4-AM based fluorimetry in presence of rottlerin; type: functional, cell-based
Summary of the method: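 Stable GCGR/Gα16 HEK293 cells loaded with 2 μM Fluo-4 AM, then preincubated 15 min with 10 μM rottlerin. First stimulation with compound, 100 nM glucagon or DMSO. After 30 min cells washed and restimulated with 100 nM glucagon. Intracellular calcium recorded at ex 485/em 525 nm. Three independent experiments in triplicate.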

Glucagon receptor [13] = biological target: T1, Glucagon receptor; assay: Inhibition of GCGR expressed in HEK293 cells assessed as inhibition of calcium influx after 10 mins by Fluo-4-AM based fluorimetry; type: functional, cell-based
Summary of the method: (§7)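 HEK293 cells stably co-expressing GCGR and Gα16 (G418/blasticidin selected) were seeded at 3 × 10^4 cells/well and cultured overnight. They were loaded with 2 μM Fluo-4 AM in HBSS (pH 7.4, 250 μM sulfinpyrazone) at 37 °C for 45 min, held 10 min at room temperature, then given agonist. Calcium was read at ex 485/em 525 nm. IC50 came from nonlinear regression, means ± SEM, n = 3.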

[14] = biological target: T4, Protein kinase C (PKC) (Homo sapiens); assay: Induction of PKC phosphorylation in HEK293 cells at 1 uM by Western blot analysis; type: cell-based; conditions: TDE = time-dependent effect
Summary of the method: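 HEK293 cells serum-starved 4 h, then treated for various durations at 37 °C, with 100 nM TPA as reference. Lysates run on 10% SDS-PAGE and immunoblotted with an antibody detecting phosphorylated conventional and novel PKC isoforms (1:1000). Signal normalized to GAPDH, detected by ECL. Mean ± SEM, n = 3; two-tailed t test.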

[15] = biological target: T4, Protein kinase C (PKC) (Homo sapiens); assay: Induction of PKC phosphorylation in HEK293 cells at 1 uM by Western blot analysis in presence of rotterin; type: cell-based; summary of the method: as §6
[16] = biological target: T5, Alpha-1A adrenergic receptor (Homo sapiens, UniProt P35348); assay: Inhibition of adrenergic receptor 1a expressed in HEK293 cells assessed as inhibition of calcium influx after 10 mins by Fluo-4-AM based fluorimetry; type: functional, cell-based; summary of the method: as §3
T5 sequence (P35348 whole entry): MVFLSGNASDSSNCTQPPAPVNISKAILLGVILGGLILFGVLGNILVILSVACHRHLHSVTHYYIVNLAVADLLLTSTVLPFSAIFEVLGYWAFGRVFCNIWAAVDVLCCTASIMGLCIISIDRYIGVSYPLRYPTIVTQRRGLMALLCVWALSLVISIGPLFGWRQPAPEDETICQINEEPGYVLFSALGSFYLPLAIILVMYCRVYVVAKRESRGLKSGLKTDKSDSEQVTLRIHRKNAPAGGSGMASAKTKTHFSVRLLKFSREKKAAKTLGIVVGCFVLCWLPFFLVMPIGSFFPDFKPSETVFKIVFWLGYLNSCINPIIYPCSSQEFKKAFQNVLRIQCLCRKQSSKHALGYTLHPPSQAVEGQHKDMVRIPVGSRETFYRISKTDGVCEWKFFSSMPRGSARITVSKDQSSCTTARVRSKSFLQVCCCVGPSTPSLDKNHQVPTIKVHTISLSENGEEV

Glucagon receptor [17] = biological target: T1, Glucagon receptor; assay: Agonist activity at GCGR expressed in HEK293 cells assessed as calcium influx at 100 nM by Fluor-4-AM based fluorimetry in presence of GF109203X; type: functional, cell-based
Summary of the method: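 Fluo-4 AM-loaded GCGR stable HEK293 cells were preincubated with 10 μM GF109203X for 15 min, then stimulated with 100 nM glucagon, test agent or 1% DMSO. After 30 min they were washed and restimulated with 100 nM glucagon, with calcium read fluorimetrically. There were three independent experiments, each in triplicate.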

Glucagon receptor [18] = biological target: T1, Glucagon receptor; assay: Induction of GCGR desensitization expressed in HEK293 cells assessed as reduction in calcium influx at 100 nM incubated for 30 mins prior to second-induction by Fluo-4-AM based fluorimetry; type: functional, cell-based
Summary of the method: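 GCGR/Gα16 stable HEK293 cells were loaded with Fluo-4 AM and given a first stimulation (100 nM glucagon or test agent; 1% DMSO as the negative control). After a 30 min incubation, cells were washed and restimulated with 100 nM glucagon, and intracellular calcium was recorded at ex 485/em 525 nm. There were three independent experiments, each in triplicate.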

Glucagon receptor [19] = biological target: T1, Glucagon receptor; assay: Activation of pDsRed-tagged GCGR expressed in HEK293 cells assessed as receptor internalization at 100 nM incubated after 30 mins by Hoechst staining-based fluorescence microscopy; type: cell-based
Summary of the method: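 HEK293 cells transfected with pDsRed-GCGR were seeded on coverslips, cultured overnight, then stimulated at 37 °C for 30 min, with 1% DMSO as the negative control. Cells were fixed in 4% formaldehyde in PBS and nuclei were stained with Hoechst 33342 for 10 min at room temperature. Receptor surface versus internalized location was judged by fluorescence microscopy.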

Glucagon receptor [20] = biological target: T1, Glucagon receptor; assay: Agonist activity at GCGR expressed in HEK293 cells assessed as calcium influx at 100 nM by Fluor-4-AM based fluorimetry; type: functional, cell-based; summary of the method: as §7

T1 sequence (P47871 whole entry): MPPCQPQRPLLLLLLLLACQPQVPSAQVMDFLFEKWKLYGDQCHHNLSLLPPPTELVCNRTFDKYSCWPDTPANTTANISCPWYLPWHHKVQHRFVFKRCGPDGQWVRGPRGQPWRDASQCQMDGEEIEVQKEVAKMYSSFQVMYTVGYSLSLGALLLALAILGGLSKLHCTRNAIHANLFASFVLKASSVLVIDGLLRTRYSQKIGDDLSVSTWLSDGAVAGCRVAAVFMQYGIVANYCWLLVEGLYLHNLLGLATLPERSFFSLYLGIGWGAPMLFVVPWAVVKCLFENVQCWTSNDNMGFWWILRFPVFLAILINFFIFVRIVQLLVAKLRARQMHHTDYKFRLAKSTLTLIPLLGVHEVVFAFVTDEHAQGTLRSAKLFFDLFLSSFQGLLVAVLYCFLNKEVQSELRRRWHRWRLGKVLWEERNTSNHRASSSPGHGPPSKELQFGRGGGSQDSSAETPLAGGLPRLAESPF

CC(C)CC(=O)O[C@H]1/C=C/C=C/C(=O)O[C@H]2[C@@H](C)C[C@@H]3[C@]2(O)[C@H](O)[C@@]2(CO)O[C@H]2[C@H]2[C@H]4OC5(c6ccccc6)O[C@@H]([C@@H](C)[C@@]23O5)[C@@]4(O)[C@](C)(O)C[C@H]2CC[C@H]1[C@H]2C [REDIOCIDE A]
Activity (Glucagon receptor [1]): Active | Activity [2]: inactive | IC50 [3]: 0.261 µM | Activity (Glucagon receptor [4]): inactive | Activity (Glucagon receptor [5]): inactive | Activity [6]: Active | IC50 [7]: 0.215 µM | Activity (Glucagon receptor [8]): Active | inhibition (HEK293): Dose-dependent effect | IC50 [9]: 0.088 µM | Activity [10]: inactive | Activity (Glucagon receptor [11]): inactive | Activity (Glucagon receptor [12]): Active | IC50 (Glucagon receptor [13]): 0.004 µM | Activity [14]: tde | Activity [15]: Active | IC50 [16]: 0.013 µM

GLUCAGON
Activity (Glucagon receptor [17]): Active | Activity (Glucagon receptor [18]): Active | Activity (Glucagon receptor [19]): Active | Activity (Glucagon receptor [20]): Active
